Test results published in ChEMBL document CHEMBL1143088, “Non-acidic pyrazole EP1 receptor antagonists with in vivo analgesic efficacy” (Bioorg Med Chem Lett, 2008).

Columns and labels:
[1] = target: Cytochrome P450 2D6 (Homo sapiens, UniProt P10635); assay: Inhibition of CYP2D6; assay type: ADME
[2] = target: Cytochrome P450 3A4 (Homo sapiens, UniProt P08684); assay: Inhibition of CYP3A4; assay type: ADME
[3] = target: T1, Prostaglandin E2 receptor EP3 subtype (Homo sapiens, UniProt P43115); assay: Antagonist activity at PGE2-EP3 receptor assessed as PGE2-induced intracellular calcium mobilization; assay type: functional, cell-based
T1 sequence (P43115 whole entry): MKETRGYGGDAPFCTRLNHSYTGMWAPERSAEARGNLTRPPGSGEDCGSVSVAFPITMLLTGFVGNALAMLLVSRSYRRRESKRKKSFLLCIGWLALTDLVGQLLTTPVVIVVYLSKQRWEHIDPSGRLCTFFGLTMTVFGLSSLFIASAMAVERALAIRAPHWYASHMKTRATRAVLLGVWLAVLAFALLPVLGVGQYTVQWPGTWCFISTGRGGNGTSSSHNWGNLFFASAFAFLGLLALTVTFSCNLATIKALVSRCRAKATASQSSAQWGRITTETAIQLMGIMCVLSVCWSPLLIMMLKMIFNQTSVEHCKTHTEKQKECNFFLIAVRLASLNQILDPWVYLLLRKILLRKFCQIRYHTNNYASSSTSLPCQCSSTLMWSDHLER

[4] = test system: Rattus norvegicus; assay: Reversal of FCA-induced hypersensitivity in orally dosed rat assessed as reduction in weight bearing administered with NMP as vehicle; assay type: functional; settings: po
In short: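 Oral dosing in the rat CFA inflammatory pain model was at 1, 3 and 10 mg/kg. The vehicle was 2% NMP, 2% miglyol and 2% solutol–Kleptose in water. Weight bearing was assessed 1 h post-dose. Blood was sampled at 1 h (seven rats), and brain at 10 mg/kg (three rats). ED50 was given in mg/kg.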

[5] = test system: Blood; assay: Drug uptake in FCA-induced hypersensitivity rat blood at 10 mg/kg, po administered with NMP as vehicle; assay type: ADME, organism-based; set-up: dose 10 mg/kg, route oral; settings: in vivo, read-out: Drug uptake
In short: (§1)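 CFA inflammatory pain rats dosed orally at 1, 3 and 10 mg/kg in 2% NMP, 2% miglyol, 2% solutol–Kleptose in water; samples taken 1 h post-dose. Blood levels mean of seven rats; brain level at 10 mg/kg only, mean of three rats.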

[6] = target: T2, Prostaglandin E2 receptor EP1 subtype (Homo sapiens, UniProt P34995); assay: Displacement of [3H]PGE2 from human PGE2-EP1 receptor expressed in CHO-K1 cells; assay type: cell-based
T2 sequence (P34995 whole entry): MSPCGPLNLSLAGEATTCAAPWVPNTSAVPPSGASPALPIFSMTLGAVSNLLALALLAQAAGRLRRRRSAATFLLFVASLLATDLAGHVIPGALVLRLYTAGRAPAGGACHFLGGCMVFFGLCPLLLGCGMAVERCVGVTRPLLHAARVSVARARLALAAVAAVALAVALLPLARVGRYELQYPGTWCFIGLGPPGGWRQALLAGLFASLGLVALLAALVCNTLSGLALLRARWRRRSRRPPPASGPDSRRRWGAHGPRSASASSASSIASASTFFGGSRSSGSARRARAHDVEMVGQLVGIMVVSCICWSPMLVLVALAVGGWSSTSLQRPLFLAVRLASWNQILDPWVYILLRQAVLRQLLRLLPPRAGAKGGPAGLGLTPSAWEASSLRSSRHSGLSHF

[7] = target: Cytochrome P450 2C9 (Homo sapiens, UniProt P11712); assay: Inhibition of CYP2C9; assay type: ADME
[8] = target: T3, Cytochrome P450 1A2 (Homo sapiens, UniProt P05177); assay: Inhibition of CYP1A2; assay type: ADME
T3 sequence (P05177 whole entry): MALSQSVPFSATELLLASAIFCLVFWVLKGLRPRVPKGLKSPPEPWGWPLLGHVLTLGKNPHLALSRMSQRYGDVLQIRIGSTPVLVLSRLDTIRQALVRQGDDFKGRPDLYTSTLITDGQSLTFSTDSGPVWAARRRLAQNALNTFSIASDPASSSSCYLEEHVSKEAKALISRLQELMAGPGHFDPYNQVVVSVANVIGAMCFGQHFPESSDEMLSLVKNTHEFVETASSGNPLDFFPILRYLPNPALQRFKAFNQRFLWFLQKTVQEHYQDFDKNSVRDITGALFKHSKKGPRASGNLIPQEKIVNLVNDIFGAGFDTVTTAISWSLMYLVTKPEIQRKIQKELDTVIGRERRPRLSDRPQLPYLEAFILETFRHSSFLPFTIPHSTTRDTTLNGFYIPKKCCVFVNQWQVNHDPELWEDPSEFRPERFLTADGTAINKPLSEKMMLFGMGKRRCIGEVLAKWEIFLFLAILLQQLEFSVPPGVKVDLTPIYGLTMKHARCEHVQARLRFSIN

[9] = target: T2, Prostaglandin E2 receptor EP1 subtype; assay: Antagonist activity at PGE2-EP1 receptor assessed as PGE2-induced response by schild analysis; assay type: functional; settings: read-out: pA2 (converted)
[10] = target: Cytochrome P450 2C19 (Homo sapiens, UniProt P33261); assay: Inhibition of CYP2C19; assay type: ADME
[11] = Ratio of drug level in brain to blood in FCA-induced hypersensitivity rat at 10 mg/kg, po administered with NMP as vehicle; assay type: ADME, organism-based; set-up: dose 10 mg/kg, route oral
In short: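 CFA inflammatory pain model in rats, oral dosing at 1, 3 and 10 mg/kg in 2% NMP, 2% miglyol and 2% solutol–Kleptose in water. Samples taken 1 h post-dose with the weight-bearing readout. Brain concentration measured at 10 mg/kg only; brain:blood ratio is the mean of three rats, with blood levels the mean of seven.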

[12] = Ratio of drug level in brain to blood in FCA-induced hypersensitivity rat at 10 mg/kg, po administered with DMSO and PEG400 as vehicle; assay type: ADME, organism-based; set-up: dose 10 mg/kg, route oral
In short: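 Rats with CFA-induced inflammatory pain dosed orally at 1, 3, 10 (and 30) mg/kg in 1% DMSO, 66% PEG400, 33% water. Blood and brain sampled 1 h post-dose, alongside the weight-bearing readout. Brain:blood ratio taken from the 10 mg/kg group, mean of seven rats.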

[13] = test system: Blood; assay: Drug uptake in FCA-induced hypersensitivity rat blood at 3 mg/kg, po administered with NMP as vehicle; settings: in vivo
[14] = test system: Brain; assay: Drug uptake in FCA-induced hypersensitivity rat brain at 10 mg/kg, po administered with NMP as vehicle; assay type: ADME, organism-based; set-up: dose 10 mg/kg, route oral; settings: read-out: Drug uptake, in vivo; in short: as §1
[15] = target: T2, Prostaglandin E2 receptor EP1 subtype; assay: Antagonist activity at PGE2-EP1 receptor assessed as PGE2-induced intracellular calcium mobilization; assay type: functional, cell-based
[16] = test system: Blood; assay: Drug uptake in FCA-induced hypersensitivity rat blood at 1 mg/kg, po administered with NMP as vehicle; assay type: ADME, organism-based; set-up: dose 1 mg/kg, route oral; settings: in vivo, read-out: Drug uptake; in short: as §1
[17] = test system: Rattus norvegicus; assay: Reversal of FCA-induced hypersensitivity in orally dosed rat assessed as reduction in weight bearing administered with DMSO and PEG400 as vehicle; assay type: functional; settings: po
In short: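 Rats with CFA-induced inflammatory pain were dosed orally at 1, 3 and 10 mg/kg or 1, 3, 10 and 30 mg/kg. The vehicle was 1% DMSO, 66% PEG400 and 33% water. Weight bearing was read 1 h post-dose and samples were taken then. Brain:blood ratio was measured in the 10 mg/kg group (n=7). ED50 was derived in mg/kg.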

[18] = Distribution coefficient, logD at pH 7.4; assay type: physicochemical; settings: octanol/water
In short: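 Distribution coefficient between n-octanol and water buffered to pH 7.4; log10 of ratio of equilibrium concentrations of all species.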

Cytochrome P450 2C9, sequence (P11712 whole entry): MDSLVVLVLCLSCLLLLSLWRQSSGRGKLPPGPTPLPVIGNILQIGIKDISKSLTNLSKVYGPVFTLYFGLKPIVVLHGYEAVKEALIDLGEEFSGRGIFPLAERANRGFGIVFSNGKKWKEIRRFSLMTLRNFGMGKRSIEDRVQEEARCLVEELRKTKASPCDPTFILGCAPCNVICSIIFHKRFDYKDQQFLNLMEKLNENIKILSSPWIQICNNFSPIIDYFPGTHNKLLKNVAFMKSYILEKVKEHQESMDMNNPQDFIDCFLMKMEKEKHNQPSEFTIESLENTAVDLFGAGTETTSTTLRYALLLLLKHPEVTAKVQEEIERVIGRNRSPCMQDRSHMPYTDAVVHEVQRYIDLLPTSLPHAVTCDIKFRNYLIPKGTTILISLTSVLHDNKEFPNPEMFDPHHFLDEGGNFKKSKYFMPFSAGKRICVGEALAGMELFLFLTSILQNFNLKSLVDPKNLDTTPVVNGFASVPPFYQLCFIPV
Cytochrome P450 3A4, sequence (P08684 whole entry): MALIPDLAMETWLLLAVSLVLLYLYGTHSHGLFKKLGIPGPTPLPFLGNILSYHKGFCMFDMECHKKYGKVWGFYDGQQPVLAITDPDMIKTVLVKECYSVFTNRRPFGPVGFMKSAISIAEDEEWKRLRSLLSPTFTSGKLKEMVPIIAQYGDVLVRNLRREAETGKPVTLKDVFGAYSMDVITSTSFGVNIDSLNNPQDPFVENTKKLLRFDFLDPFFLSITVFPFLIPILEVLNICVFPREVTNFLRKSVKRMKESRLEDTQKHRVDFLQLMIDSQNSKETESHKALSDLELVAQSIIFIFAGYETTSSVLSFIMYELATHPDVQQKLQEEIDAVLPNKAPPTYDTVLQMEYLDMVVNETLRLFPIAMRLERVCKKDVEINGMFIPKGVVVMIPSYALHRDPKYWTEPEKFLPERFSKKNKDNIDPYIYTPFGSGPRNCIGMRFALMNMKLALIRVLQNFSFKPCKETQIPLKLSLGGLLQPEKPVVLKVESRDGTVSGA
Cytochrome P450 2C19, sequence (P33261 whole entry): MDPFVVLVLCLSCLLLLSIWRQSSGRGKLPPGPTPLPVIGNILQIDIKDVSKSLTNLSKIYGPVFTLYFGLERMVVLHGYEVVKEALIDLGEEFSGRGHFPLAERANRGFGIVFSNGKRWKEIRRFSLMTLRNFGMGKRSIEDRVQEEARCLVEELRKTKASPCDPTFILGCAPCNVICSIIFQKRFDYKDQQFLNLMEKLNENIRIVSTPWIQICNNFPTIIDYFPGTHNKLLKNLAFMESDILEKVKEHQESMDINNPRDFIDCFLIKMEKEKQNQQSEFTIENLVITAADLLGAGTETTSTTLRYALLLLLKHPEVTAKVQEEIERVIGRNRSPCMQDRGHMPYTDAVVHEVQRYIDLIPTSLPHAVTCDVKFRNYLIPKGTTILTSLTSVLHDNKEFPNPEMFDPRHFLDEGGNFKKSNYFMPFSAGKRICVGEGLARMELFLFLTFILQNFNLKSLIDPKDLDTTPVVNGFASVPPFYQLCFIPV
Cytochrome P450 2D6, sequence (P10635 whole entry): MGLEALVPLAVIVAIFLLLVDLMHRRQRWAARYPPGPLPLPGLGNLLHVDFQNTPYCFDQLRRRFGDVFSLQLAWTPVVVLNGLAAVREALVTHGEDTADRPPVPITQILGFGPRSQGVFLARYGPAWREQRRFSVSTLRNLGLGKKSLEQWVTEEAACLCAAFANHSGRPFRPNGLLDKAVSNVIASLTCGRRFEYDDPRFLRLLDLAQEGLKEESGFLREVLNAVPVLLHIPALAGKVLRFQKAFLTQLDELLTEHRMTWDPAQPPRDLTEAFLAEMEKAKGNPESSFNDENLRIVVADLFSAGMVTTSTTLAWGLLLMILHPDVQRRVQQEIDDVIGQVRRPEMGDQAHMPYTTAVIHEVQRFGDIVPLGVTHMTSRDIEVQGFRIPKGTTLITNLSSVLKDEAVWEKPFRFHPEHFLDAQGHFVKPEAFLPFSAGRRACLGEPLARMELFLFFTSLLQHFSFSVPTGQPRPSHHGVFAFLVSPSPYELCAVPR

Cc1cc(NC(=O)OC(C)C)nn1Cc1cc(Cl)ccc1OCc1ccccc1
IC50 [1]: > 100 µM
IC50 [2]: > 81 µM
Ki [3]: > 10 µM
ED50 [4]: 4.6 mg/kg
concentration [5]: 1.4 µM
IC50 [6]: 0.0316 µM
IC50 [7]: 17 µM
IC50 [8]: 7.8 µM
Kb [9]: 0.00794 µM
IC50 [10]: > 100 µM
Kp [11]: 2.2
Kp [12]: 1.73
concentration [13]: 0.749 µM
concentration [14]: 3.33 µM
Ki [15]: 0.0501 µM
concentration [16]: 0.153 µM
ED50 [17]: 1.89 mg/kg
logD [18]: > 3.7
